Assays:
[1] = target: T1, Hepatocyte growth factor activator serine protease (Homo sapiens, UniProt Q04756); assay: Inhibition of recombinant HGFA serine protease domain (unknown origin) using Boc-QLR-AMC as substrate preincubated for 30 mins followed by substrate addition by fluorescence based assay
T1 sequence (Q04756 whole entry): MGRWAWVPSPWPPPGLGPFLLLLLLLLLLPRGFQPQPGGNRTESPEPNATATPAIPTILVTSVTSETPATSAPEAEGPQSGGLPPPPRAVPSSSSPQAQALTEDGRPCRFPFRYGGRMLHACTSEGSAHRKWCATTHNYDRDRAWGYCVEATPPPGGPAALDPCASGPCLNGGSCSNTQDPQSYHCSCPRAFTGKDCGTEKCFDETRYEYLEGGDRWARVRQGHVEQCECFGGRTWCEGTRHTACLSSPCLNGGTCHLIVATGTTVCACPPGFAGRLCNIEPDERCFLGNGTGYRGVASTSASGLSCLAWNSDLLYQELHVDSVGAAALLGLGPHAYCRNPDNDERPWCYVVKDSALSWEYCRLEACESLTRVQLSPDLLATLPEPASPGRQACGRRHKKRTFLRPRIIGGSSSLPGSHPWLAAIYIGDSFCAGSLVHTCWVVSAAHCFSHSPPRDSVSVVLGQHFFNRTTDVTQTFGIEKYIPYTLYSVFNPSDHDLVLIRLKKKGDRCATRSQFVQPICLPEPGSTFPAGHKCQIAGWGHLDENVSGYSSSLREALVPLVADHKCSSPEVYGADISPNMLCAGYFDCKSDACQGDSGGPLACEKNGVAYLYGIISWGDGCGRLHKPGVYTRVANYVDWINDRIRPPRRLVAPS
Outline: (§1)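 Fluorogenic kinetic protease assay: Boc-QLR-AMC substrate for HGFA, Boc-QAR-AMC for hepsin. Each inhibitor was tested at eleven concentrations, pre-incubated with the protease, and then substrate was added. Release of fluorescent product was followed kinetically over one hour, and IC50 was taken from the concentration-dependent inhibition of proteolysis.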

Prothrombin = Prothrombin (Homo sapiens, UniProt P00734); assay: Inhibition of recombinant thrombin (unknown origin) using D-Phe-Pip-Arg-pNA as substrate preincubated for 30 mins followed by substrate addition by chromogenic assay
Coagulation factor X = Coagulation factor X (Homo sapiens, UniProt P00742); assay: Inhibition of recombinant factor Xa (unknown origin) using Bz-Ile-Glu-Gly-Arg-pNA as substrate preincubated for 30 mins followed by substrate addition by chromogenic assay
Coagulation factor X, sequence (P00742 41-179 limits assumed): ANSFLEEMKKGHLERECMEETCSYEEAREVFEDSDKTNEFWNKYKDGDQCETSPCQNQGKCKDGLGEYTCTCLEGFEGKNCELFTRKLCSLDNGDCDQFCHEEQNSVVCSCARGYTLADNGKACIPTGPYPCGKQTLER
Coagulation factor X, sequence (P00742 235-488 limits assumed): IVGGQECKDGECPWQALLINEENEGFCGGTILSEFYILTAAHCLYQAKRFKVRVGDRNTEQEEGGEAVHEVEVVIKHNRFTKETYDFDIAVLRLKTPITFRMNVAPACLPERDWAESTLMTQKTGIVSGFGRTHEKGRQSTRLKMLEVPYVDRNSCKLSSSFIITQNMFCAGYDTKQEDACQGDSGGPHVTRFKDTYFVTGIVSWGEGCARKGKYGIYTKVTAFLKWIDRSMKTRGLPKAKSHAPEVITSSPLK

Serine protease hepsin = Serine protease hepsin (Homo sapiens, UniProt P05981); assay: Inhibition of recombinant human C-terminal 10-His tagged hepsin (Arg45 to Leu417) expressed in mouse myeloma cells using Boc-QAR-AMC as substrate preincubated for 30 mins followed by substrate addition by fluorescence based assay; outline: as §1
Serine protease hepsin, sequence (P05981 1-162 limits assumed): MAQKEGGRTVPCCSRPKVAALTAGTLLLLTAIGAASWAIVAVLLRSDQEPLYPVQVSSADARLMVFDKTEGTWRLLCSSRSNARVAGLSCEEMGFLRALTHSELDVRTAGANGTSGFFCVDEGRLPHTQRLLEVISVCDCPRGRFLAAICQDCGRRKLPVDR
Serine protease hepsin, sequence (P05981 163-417 limits assumed): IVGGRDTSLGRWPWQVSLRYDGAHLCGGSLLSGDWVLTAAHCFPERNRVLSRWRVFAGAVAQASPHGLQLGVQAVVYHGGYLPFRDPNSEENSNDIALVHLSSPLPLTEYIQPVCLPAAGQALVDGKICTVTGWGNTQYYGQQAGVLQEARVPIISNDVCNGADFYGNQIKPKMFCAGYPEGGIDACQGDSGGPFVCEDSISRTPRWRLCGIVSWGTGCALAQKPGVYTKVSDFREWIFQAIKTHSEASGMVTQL

[2] = target: T2, Suppressor of tumorigenicity 14 protein (Homo sapiens, UniProt Q9Y5Y6); assay: Inhibition of recombinant human N-terminal met-His6-tagged matriptase catalytic domain (Gly596 to Val855 residues) expressed in Escherichia coli using Boc-QAR-AMC as substrate preincubated for 30 mins followed by substrate addition by fluorescence based assay
T2 sequence (Q9Y5Y6 whole entry): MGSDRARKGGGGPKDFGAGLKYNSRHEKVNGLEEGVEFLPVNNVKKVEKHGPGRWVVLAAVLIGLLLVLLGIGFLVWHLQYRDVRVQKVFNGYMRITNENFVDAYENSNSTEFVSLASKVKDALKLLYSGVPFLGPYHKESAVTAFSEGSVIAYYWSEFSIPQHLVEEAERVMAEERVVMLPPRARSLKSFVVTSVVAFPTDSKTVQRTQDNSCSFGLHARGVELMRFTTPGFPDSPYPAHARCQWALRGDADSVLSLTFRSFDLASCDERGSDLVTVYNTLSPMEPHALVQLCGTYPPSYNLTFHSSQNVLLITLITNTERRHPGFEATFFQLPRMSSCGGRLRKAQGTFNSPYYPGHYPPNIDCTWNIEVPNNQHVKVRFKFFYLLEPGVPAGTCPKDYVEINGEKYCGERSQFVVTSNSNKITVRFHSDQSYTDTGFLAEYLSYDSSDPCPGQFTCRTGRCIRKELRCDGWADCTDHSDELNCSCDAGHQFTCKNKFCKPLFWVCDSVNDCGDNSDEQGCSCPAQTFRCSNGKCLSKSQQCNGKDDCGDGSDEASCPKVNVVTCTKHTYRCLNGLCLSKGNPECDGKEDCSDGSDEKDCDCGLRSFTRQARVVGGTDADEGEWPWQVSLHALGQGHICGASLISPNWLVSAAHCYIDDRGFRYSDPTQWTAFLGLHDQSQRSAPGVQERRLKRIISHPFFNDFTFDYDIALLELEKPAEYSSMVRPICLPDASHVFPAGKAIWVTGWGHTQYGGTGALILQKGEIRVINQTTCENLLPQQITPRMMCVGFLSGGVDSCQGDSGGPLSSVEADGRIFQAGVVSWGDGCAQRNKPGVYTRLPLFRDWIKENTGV

Structure (SMILES) | IC50 [1] | IC50 (Prothrombin) | IC50 (Coagulation factor X) | IC50 (Serine protease hepsin) | IC50 [2]
CC(C)C[C@H](NC(=O)OC1CCN(S(=O)(=O)c2ccc([N+](=O)[O-])cc2[N+](=O)[O-])CC1)C(=O)N[C@@H](CCCNC(=N)N)C(=O)c1nc2ccccc2s1 | > 20 µM | – | – | – | –
CC(=O)N[C@@H](CO)C(=O)N[C@@H](CCCCN)C(=O)N[C@@H](CC(C)C)C(=O)N[C@@H](CCCNC(=N)N)C(=O)c1nc2ccccc2s1 | – | > 20 µM | – | – | –
CC1CN(CC2CCN(Cc3ccccc3)CC2)C(=O)N(c2cccc(C(=N)N)c2)C1 (configuration not stated) | 20 µM | 11.6 µM | 0.38 µM | 1.9 µM | 3.2 µM
N=C(N)c1cccc(C[C@H](NS(=O)(=O)c2ccc3ccccc3c2)C(=O)N2CCN(C(=O)NCc3ccc(Br)cc3)CC2)c1 | 30 µM | – | – | 0.09 µM | 8.4 µM
CC(=O)N[C@@H](CCCCN)C(=O)N[C@@H](CCC(N)=O)C(=O)N[C@@H](CC(C)C)C(=O)N[C@@H](CCCNC(=N)N)C(=O)c1nc2ccccc2s1 | – | > 20 µM | – | – | –
Cc1cc(C)c(S(=O)(=O)N2CCC(OC(=O)N[C@@H](CC(C)C)C(=O)N[C@@H](CCCNC(=N)N)C(=O)c3nc4ccccc4s3)CC2)c(C)c1 | – | – | – | – | > 20 µM
CC(C)C[C@H](NC(=O)OC1(c2ccccc2)CCNCC1)C(=O)N[C@@H](CCCNC(=N)N)C(=O)c1nc2ccccc2s1 | – | > 20 µM | – | – | –
CC(C)c1cc(C(C)C)c(S(=O)(=O)N[C@@H](Cc2cccc(C(=N)N)c2)C(=O)N2CCN(C(=O)C3CCNCC3)CC2)c(C(C)C)c1 | 11 µM | – | – | 14 µM | –

Other lines, results leading:

IC50 [1] | IC50 (Prothrombin) | IC50 (Coagulation factor X) | IC50 (Serine protease hepsin) | IC50 [2] | Structure (SMILES)
> 20 µM | > 20 µM | > 20 µM | – | – | CCS(=O)(=O)N1CCC(OC(=O)N[C@@H](CC(C)C)C(=O)N[C@@H](CCCNC(=N)N)C(=O)c2nc3ccccc3s2)CC1
> 20 µM | – | – | – | – | CC(=O)N1CCC(CCc2ccccc2)(OC(=O)N[C@@H](CC(C)C)C(=O)N[C@@H](CCCNC(=N)N)C(=O)c2nc3ccccc3s2)CC1
1.2 µM | > 20 µM | 6.5 µM | 0.0006 µM | 0.03 µM | CC(C)C[C@H](NC(=O)OC1(Cc2ccccc2)CCNCC1)C(=O)N[C@@H](CCCNC(=N)N)C(=O)c1nc2ccccc2s1
> 20 µM | – | – | – | – | CC(=O)N1CCC(OC(=O)N[C@@H](CC(C)C)C(=O)N[C@@H](CCCNC(=N)N)C(=O)c2nc3ccccc3s2)CC1
> 20 µM | > 20 µM | – | – | – | N=C(N)NCCC[C@H](NC(=O)[C@H](CC1CCCCC1)NC(=O)OC1(c2ccccc2)CCNCC1)C(=O)c1nc2ccccc2s1
– | > 20 µM | > 20 µM | – | – | CC(C)C[C@H](NC(=O)OC(c1ccccc1)C1CCNCC1)C(=O)N[C@@H](CCCNC(=N)N)C(=O)c1nc2ccccc2s1 (some centres not stated)
> 20 µM | – | – | – | – | CC(C)C[C@H](NC(=O)OC1CCN(S(=O)(=O)c2cccc(F)c2)CC1)C(=O)N[C@@H](CCCNC(=N)N)C(=O)c1nc2ccccc2s1
– | > 20 µM | > 20 µM | – | – | CC(C)C[C@H](NC(=O)OC1CCN(S(=O)(=O)c2ccccc2)CC1)C(=O)N[C@@H](CCCNC(=N)N)C(=O)c1nc2ccccc2s1

From ChEMBL document CHEMBL4373666, “Piperidine carbamate peptidomimetic inhibitors of the serine proteases HGFA, matriptase and hepsin” (Medchemcomm, 2019)
